Reference: ChEMBL document CHEMBL1131000, “Synthesis and quantitative structure-activity relationships of N-(1-benzylpiperidin-4-yl)phenylacetamides and related analogues as potent and selective sigma1 receptor ligands” (J Med Chem, 1998)

What follows are compounds tested against Sigma 2 receptor (assay: Binding affinity towards sigma 2 receptor site in rat liver membranes using [3H]DTG as radioligand in presence of (+)-pentazocine.).
Format: cell membranes, Membrane
Method in brief: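 Male Sprague-Dawley rat liver crude P2 membranes, 35 μg protein, with 3 nM [3H]DTG plus 100 nM (+)-pentazocine to mask σ1 sites. Incubated in 50 mM Tris-HCl pH 8.0 for 120 min at 25 °C. Nonspecific binding defined with 5 μM DTG. Filtration, then scintillation counting. IC50 by nonlinear regression.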
O=C(Cc1ccc(Cl)cc1Cl)NC1CCN(Cc2ccccc2)CC1 was tested, and the Ki was 24.5 nM. O=C(Cc1ccccc1[N+](=O)[O-])NC1CCN(Cc2ccccc2)CC1 was tested, and the Ki was 493 nM. In the case of O=C(Cc1cccc(F)c1)NC1CCN(Cc2ccccc2)CC1, the Ki is reported as 153 nM. O=C(Cc1ccccc1C(F)(F)F)NC1CCN(Cc2ccccc2)CC1 showed a Ki of 61.9 nM. Work on O=C(Cc1ccc([N+](=O)[O-])cc1)NC1CCN(Cc2ccccc2)CC1 yielded a Ki of 105 nM. COc1ccc(OC)c(CC(=O)NC2CCN(Cc3ccccc3)CC2)c1 was tested, and the Ki was > 1000 nM. COc1ccc(CC(=O)NC2CCN(Cc3ccccc3)CC2)cc1 gave a Ki of 483 nM. In the case of O=C(Cc1ccc(F)c(F)c1)NC1CCN(Cc2ccccc2)CC1, the Ki is reported as 53.5 nM. In the case of O=C(Cc1ccc(O)c(O)c1)NC1CCN(Cc2ccccc2)CC1, the Ki is reported as > 1000 nM. With O=C(Cc1ccc(F)cc1)NC1CCN(Cc2ccccc2)CC1 the Ki was 69.2 nM. With COc1cccc(C(O)CNC2CCN(Cc3ccccc3)CC2)c1OC (centres undefined) the Ki was 535 nM. With O=C(Cc1ccccc1O)NC1CCN(Cc2ccccc2)CC1 the Ki was 343 nM. O=C(Cc1cccc([N+](=O)[O-])c1)NC1CCN(Cc2ccccc2)CC1 showed a Ki of 79.2 nM. In the case of O=C(Cc1cc(F)cc(F)c1)NC1CCN(Cc2ccccc2)CC1, the Ki is reported as 37.3 nM. COc1cc(CC(=O)NC2CCN(Cc3ccccc3)CC2)cc(OC)c1 was tested, and the Ki was > 1000 nM. With COc1ccccc1CC(=O)NC1CCN(Cc2ccccc2)CC1 the Ki was > 1000 nM. For COc1cccc(CC(=O)NC2CCN(Cc3ccccc3)CC2)c1, the Ki was 326 nM. Compound O=C(Cc1ccc(Cl)cc1)NC1CCN(Cc2ccccc2)CC1 has a Ki of 80.7 nM. In the case of O=C(Cc1cccc(O)c1)NC1CCN(Cc2ccccc2)CC1, the Ki is reported as > 1000 nM. With O=C(Cc1ccccc1Br)NC1CCN(Cc2ccccc2)CC1 the Ki was 86.6 nM. In the case of O=C(Cc1ccc([N+](=O)[O-])cc1[N+](=O)[O-])NC1CCN(Cc2ccccc2)CC1, the Ki is reported as 243 nM. O=C(Cc1ccc(O)c(Cl)c1)NC1CCN(Cc2ccccc2)CC1 gave a Ki of 757 nM. CSc1ccc(CC(=O)NC2CCN(Cc3ccccc3)CC2)cc1 gave a Ki of 83.3 nM. O=C(Cc1ccc(O)cc1)NC1CCN(Cc2ccccc2)CC1 was tested, and the Ki was > 1000 nM. For COc1ccc(CC(=O)NC2CCN(Cc3ccccc3)CC2)cc1OC, the Ki was > 1000 nM. O=C(Cc1ccc(F)cc1F)NC1CCN(Cc2ccccc2)CC1 was tested, and the Ki was 130 nM. O=C(Cc1ccccc1Cl)NC1CCN(Cc2ccccc2)CC1 showed a Ki of 174 nM. Compound CSc1ccc(NC(=O)NC2CCN(Cc3ccccc3)CC2)cc1 has a Ki of 80.5 nM. O=C(Cc1ccccc1F)NC1CCN(Cc2ccccc2)CC1 was tested, and the Ki was 667 nM. For O=C(Cc1cccc(Cl)c1)NC1CCN(Cc2ccccc2)CC1, the Ki was 36.9 nM. In the case of O=C(Cc1ccccc1)NC1CCN(Cc2ccccc2)CC1, the Ki is reported as 240 nM. With COc1ccc(NC(=O)NC2CCN(Cc3ccccc3)CC2)c(OC)c1 the Ki was 227 nM. Compound O=C(Cc1ccc(Br)cc1)NC1CCN(Cc2ccccc2)CC1 has a Ki of 23.9 nM. Work on O=C(Cc1ccc(Cl)c(Cl)c1)NC1CCN(Cc2ccccc2)CC1 yielded a Ki of 14.6 nM. For O=C(Cc1cc(F)ccc1F)NC1CCN(Cc2ccccc2)CC1, the Ki was 129 nM. Compound O=C(Cc1c(Cl)cccc1Cl)NC1CCN(Cc2ccccc2)CC1 has a Ki of 70.8 nM. Work on O=C(Cc1cccc(Br)c1)NC1CCN(Cc2ccccc2)CC1 yielded a Ki of 15.2 nM. In the case of O=C(Cc1ccc(C(F)(F)F)cc1)NC1CCN(Cc2ccccc2)CC1, the Ki is reported as 53.4 nM. Compound O=C(Cc1cccc(C(F)(F)F)c1)NC1CCN(Cc2ccccc2)CC1 has a Ki of 37.8 nM. O=C(Cc1c(F)cccc1F)NC1CCN(Cc2ccccc2)CC1 gave a Ki of 207 nM. COc1cc(CC(=O)NC2CCN(Cc3ccccc3)CC2)cc(OC)c1OC was tested, and the Ki was > 1000 nM. With Nc1ccc(CC(=O)NC2CCN(Cc3ccccc3)CC2)cc1 the Ki was > 1000 nM. O=C(Cc1ccc2c(c1)OCO2)NC1CCN(Cc2ccccc2)CC1 was tested, and the Ki was 290 nM. OC(CCCN1CCC(O)(c2ccc(Cl)cc2)CC1)c1ccc(F)cc1 (centres undefined) [HYDROXYHALOPERIDOL] was tested, and the Ki was 28.6 nM.
